The results in this text go back to ChEMBL document CHEMBL5380838, “Novel Aryl Sulfonamide Derivatives as NLRP3 Inflammasome Inhibitors for the Potential Treatment of Cancer” (J Med Chem, 2023).

The subject of series [1] is B16-F10. Kind of series: Effect on total caspase-1 expression in cytosolic luciferase-transfected mouse B16-F10 cells xenografted in C57BL/6 mouse at 25 mg/kg, ip administered thrice weekly measured after 14 days by Western blot analysis. In kind it is functional, organism-based. Conditions: time 14.0 day. Put shortly: (§1)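 Tumors from luciferase-expressing B16-F10 grafts in C57BL/6 mice, dosed IP at 25 mg/kg thrice weekly (DMSO controls), were excised at endpoint and homogenized in sucrose/HEPES/IGEPAL lysis buffer. Lysates were western blotted and bands expressed as fold ratio over β-actin (n = 5).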
(In general: Immunoblotting shows a protein as a band on a membrane.)

Series [2] deals with B16-F10. Kind of series: Effect on NLRP3 expression in cytosolic luciferase-transfected mouse B16-F10 cells xenografted in C57BL/6 mouse at 25 mg/kg, ip administered thrice weekly measured after 14 days by Western blot analysis. Format: functional, organism-based. The note with it: time 14.0 day. Put shortly:
as §1

The subject of series [3] is THP-1. Kind of series: Suppression of IL-1beta processing in LPS-treated human THP-1 cells at 1 to 1000 nM incubated for 30 mins followed by ATP stimulation for 1 hr by ELISA method. In kind it is functional, cell-based. Conditions: dose 1-1000 nM, time 90.0 min. Background: An ELISA detects its analyte on a solid surface through an enzyme-linked reagent.
Series [4] has as its system B16-F10. Kind of series: Antitumor activity against cytosolic luciferase-transfected mouse B16-F10 cells xenografted in C57BL/6 mouse assessed as tumor reduction at 25 mg/kg, ip administered thrice weekly measured after 14 days by bioluminescence assay. Format: functional, organism-based. Conditions: time 14.0 day. An outline of the steps: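 Female C57BL/6 mice aged 6–8 weeks inoculated subcutaneously with 1 × 10^6 B16-F10 cells stably expressing cytosolic luciferase. From day 5, IP dosing of 25 mg/kg thrice weekly, DMSO for controls, five mice per group. Imaging after IP D-luciferin 150 mg/kg under 2.5% isoflurane, read after 15 min. Caliper volume = π/6 × a × b². Tumors excised day 14.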

Series [5] relates to THP-1. Kind of series: Cytotoxicity against human THP-1 cells assessed as reduction in cell viability at 1 uM measured after 48 hrs by RealTime-Glo MT assay. In kind it is toxicity, cell-based. Conditions: thp-1, 48 h. Put shortly:
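THP-1 cells (10 × 10^4/well) treated with inhibitors at 1 µM and kept 48 h; RealTime-Glo reagent added, luminescence read every 12 h as a proxy for metabolically active cells; means of RLU ± SEM.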

The test system of series [6] is THP-1. Kind of series: Suppression of ASC expression in LPS-treated human THP-1 cells at 1 to 1000 nM incubated for 30 mins followed by ATP stimulation for 1 hr […]. Format: functional, cell-based. Conditions: dose 1-1000 nM, time 90.0 min. An outline of the steps:
(§2)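 PMA-differentiated THP-1 cells (1 × 10^6/well) primed with LPS 1 µg/mL for 3 h, then DMSO or compound in serum-free medium for 30 min, then 5 mM ATP for 1 h. RIPA lysates (20 µg) and concentrated supernatants run on SDS-PAGE and western blotted for NLRP3, ASC, caspase-1 and IL-1β, normalized to GAPDH; three independent experiments.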

For series [7], the system named is THP-1. Kind of series: Suppression of caspase-1 expression in LPS-treated human THP-1 cells at 1 to 1000 nM incubated for 30 mins followed by ATP stimulation for 1 hr by […]. In kind it is functional, cell-based. The note with it: dose 1-1000 nM, time 90.0 min. Put shortly:
as §2

Series [8] deals with BMDM. Kind of series: Effect on ASC level in LPS-treated mouse BMDM cells at 1 uM incubated for 30 mins followed by ATP stimulation for 1 hr by Hoechst staining based microscopy. In kind it is functional, cell-based. The note with it: time 90.0 min. Put shortly:
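BMDMs primed with LPS 1 µg/mL for 2 h, given DMSO or compound 1 µM for 30 min, then 5 mM ATP for 1 h. Cells fixed in 4% PFA, permeabilized with 0.1% Triton X-100, stained with anti-ASC overnight at 4 °C plus fluorescent secondary, nuclei Hoechst 1 µM; confocal imaging with 63× oil objective.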

Calls of active or inactive are those of the source. No cut-off for these calls is given here.

Take `CC(C)[C@H](NS(=O)(=O)c1ccc([N+](=O)[O-])cc1)C(=O)Nc1c2c(cc3c1CCC3)CCC2`: the outcome in series [1], in series [2], in series [6], in series [7] and in series [8] was inactive. The result in series [3] and in series [4] was Active. Further, the Activity result in series [5] is listed as “Non-Toxic”.
